Test results: ChEMBL document CHEMBL3856193, “Combretastatin A-4 analogues with benzoxazolone scaffold: Synthesis, structure and biological activity” (Eur J Med Chem, 2016)
Calls of active or inactive are those of the source. The calls are words filed in the database; no cut-off is given here.

What was measured:
[1] = Solubility of compound in water; assay type: physicochemical; conditions: buffer
[2] = Growth inhibition of human EAhy926 cells measured after 72 hrs by MTT assay; assay type: functional, cell-based; conditions: EA.hy 926, 72 h
Outline: (§1)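 Cells seeded at 1 x 10^4/100 µL, treated 24 h later with drug diluted from 2 mmol/L DMSO stock (0.01% DMSO final), 72 h incubation. MTT added for 3 h at 37°C, formazan dissolved in 0.1 N HCl/isopropanol, OD read at 550/630 nm. Eight replicates per concentration, mean ± SD. IC50 from curve fitting. Cells kept at 37°C in humidified CO2.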

[3] = Growth inhibition of human HepG2 cells measured after 72 hrs by MTT assay; assay type: functional, cell-based; conditions: HepG2, 72 h; outline: as §1
[4] = Growth inhibition of human K562 cells measured after 72 hrs by MTT assay; assay type: functional, cell-based; conditions: K562, 72 h; outline: as §1
[5] = Cell cycle arrest in human HepG2 cells assessed as >4N DNA content at growth inhibitory IC50 measured after 24 hrs by propidium iodide-staining based FACS analysis relative to control; assay type: functional; set-up: scale not given: the % may be the effect or the level left
[6] = Antiproliferative activity against human MCF7 cells measured after 72 hrs by MTT assay; assay type: functional, cell-based; conditions: MCF7, 72 h; outline: as §1
EA.hy 926 [7] = assay: Antiangiogenic activity against human EAhy926 assessed as inhibition of capillary tube formation at 0.28 uM after 72 hrs by matrigel assay; assay type: functional
Outline: (§2)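 EA.hy 926 cells (4 x 10^4) plated onto Matrigel pre-set 30 min at 37°C in complete DMEM; after 24 h medium replaced by EBM2 alone (control) or EBM2 with 0.28 µM or 0.11 µM drug. Capillary tube formation followed by inverted microscopy up to 72 h.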

[8] = Cell cycle arrest in human HepG2 cells assessed as accumulation of cells with 4N DNA content at growth inhibitory IC50 measured after 24 hrs by propidium iodide-staining based FACS analysis relative to control; assay type: functional; set-up: scale not given: the % may be the effect or the level left
A549 = assay: Potency index, ratio of combretastatin A-4 IC50 to compound IC50 for human A549 cells; assay type: functional
K562 = assay: Cytostatic activity against human K562 cells up to 25 uM measured after 72 hrs by MTT assay; assay type: functional, cell-based; outline: as §1
[9] = Antiproliferative activity against human HaCaT cells measured after 72 hrs by MTT assay; assay type: functional, cell-based
Outline: (§3)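 Cells seeded at 1 × 10^4 per well and left 24 h, then exposed to graded compound concentrations (stock 2 mmol/L in DMSO, final DMSO 0.01% in medium) for 72 h at 37 °C in humidified CO2. MTT (5 mg/mL) added for 3 h; formazan dissolved in 0.1 N HCl/isopropanol and read at 550/630 nm. Eight replicate wells per concentration; IC50 from curve fitting.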

HepG2 [10] = assay: Cytostatic activity against human HepG2 cells up to 25 uM measured after 72 hrs by MTT assay; assay type: functional, cell-based; outline: as §1
Sus scrofa [11] = species on record: Sus scrofa; assay: Inhibition of porcine brain tubulin polymerization measured every 1 min for 40 mins in presence of GTP
EA.hy 926 [12] = assay: Cytostatic activity against human EAhy926 cells up to 25 uM measured after 72 hrs by MTT assay; assay type: functional, cell-based; outline: as §1
HT-29 = assay: Potency index, ratio of IC50 for combretastatin A-4 to IC50 for test compound against human HT-29 cells; assay type: functional
[13] = Antiproliferative activity against CA-4-resistant human HT-29 cells measured after 72 hrs by MTT assay; assay type: functional, cell-based; conditions: HT-29, 72 h; outline: as §3
[14] = Cell cycle arrest in human HepG2 cells assessed as decrease in accumulation of G2/M phase at growth inhibitory IC50 measured after 72 hrs by propidium iodide-staining based FACS analysis; assay type: functional
Sus scrofa [15] = species on record: Sus scrofa; assay: Inhibition of porcine brain tubulin polymerization at 50 uM measured every 1 min for 40 mins in presence of GTP
[16] = Cell cycle arrest in human HepG2 cells assessed as accumulation in G2/M phase at growth inhibitory IC50 measured after 8 hrs by propidium iodide-staining based FACS analysis (reference value: 28%); assay type: functional; set-up: scale not given: the % may be the effect or the level left
[17] = Antiproliferative activity against mouse Colon 26 cells measured after 72 hrs by MTT assay; assay type: functional, cell-based; conditions: Colon 26, 72 h; outline: as §3
EA.hy 926 [18] = assay: Induction of apoptosis in human EAhy926 cells assessed as necrotic cells at 0.19 to 0.28 uM measured after 48 hrs by Annexin V-FITC/propidium iodide staining-based flow cytometric analysis relative to control; assay type: functional
HepG2 [19] = assay: Inhibition of beta-tubulin polymerization in human HepG2 cells assessed as induction of mitotic ploidity at 185 to 190 nM measured after 24 hrs by DAPI staining based immunofluorescence analysis; assay type: cell-based
Outline: (§4)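 HepG2 cells grown on coverslips were treated 24 h with 185 nM drug, with 0.01% DMSO vehicle as control. Cells fixed in 3.7% buffered paraformaldehyde and immunostained for β-tubulin (AlexaFluor-488 secondary, 40 min). F-actin labelled with phalloidin, DNA with DAPI mounting medium. Imaged by fluorescence microscopy.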

HepG2 [20] = assay: Induction of micronuclei formation in human HepG2 cells at 185 to 190 nM measured after 24 hrs by DAPI staining based immunofluorescence analysis; assay type: functional, cell-based; outline: as §4
HepG2 [21] = assay: Inhibition of beta-tubulin polymerization in human HepG2 cells assessed as DNA fragmentation at 185 to 190 nM measured after 24 hrs by DAPI staining based immunofluorescence analysis; assay type: cell-based; outline: as §4
Sus scrofa [22] = species on record: Sus scrofa; assay: Inhibition of porcine brain tubulin polymerization at 10 uM measured every 1 min for 40 mins in presence of GTP
[23] = Cell cycle arrest in human HepG2 cells assessed as increase in G2/M phase accumulation at growth inhibitory IC50 after 8 hrs by propidium iodide-staining based FACS analysis relative to combretastatin A-4; assay type: functional; set-up: scale not given: the % may be the effect or the level left
[24] = Antiproliferative activity against CA-4-resistant human MDA-MB-231 cells measured after 72 hrs by MTT assay; assay type: functional, cell-based; conditions: MDA-MB-231, 72 h; outline: as §1
EA.hy 926 [25] = assay: Induction of apoptosis in human EAhy926 cells assessed as increase in apoptotic cells at growth inhibitory IC50 measured after 48 hrs by Annexin V-FITC/propidium iodide staining-based flow cytometric analysis relative to control; assay type: functional, cell-based
Colon 26 = assay: Potency index, ratio of combretastatin A-4 IC50 to compound IC50 for mouse Colon 26 cells; assay type: functional
[26] = Cytostatic activity against human MCF10A cells assessed as cell survival up to 25 uM measured after 72 hrs by MTT assay relative to control; assay type: ADME, cell-based, MCF-10A; conditions: read-out: Survival
[27] = Cytotoxicity against human NHEK measured after 72 hrs by MTT assay; assay type: toxicity; outline: as §1
HepG2 [28] = assay: Inhibition of beta-tubulin polymerization in human HepG2 cells assessed as formation of pseudo G1 phase multinucleated cells at 185 to 190 nM measured after 24 hrs by DAPI staining based immunofluorescence analysis; assay type: cell-based; outline: as §4
Sus scrofa [29] = species on record: Sus scrofa; assay: Induction of porcine brain tubulin polymerization assessed as time required to reach maxium effect at 10 uM measured every 1 min for 40 mins in presence of GTP
[30] = Cell cycle arrest in human HepG2 cells assessed as accumulation of hypoploid sub-G1 cells at growth inhibitory IC50 measured after 72 hrs by propidium iodide-staining based FACS analysis; assay type: functional
HepG2 [31] = assay: Inhibition of beta-tubulin polymerization in human HepG2 cells assessed as multi-polar spindle formation at 185 to 190 nM measured after 24 hrs by DAPI staining based immunofluorescence analysis; assay type: cell-based; outline: as §4
[32] = Antiproliferative activity against CA-4-resistant human A549 cells measured after 72 hrs by MTT assay; assay type: functional, cell-based; conditions: A549, 72 h; outline: as §3
[33] = Cell cycle arrest in human HepG2 cells assessed as decrease in G0/G1 phase at growth inhibitory IC50 measured after 24 hrs by propidium iodide-staining based FACS analysis; assay type: functional
[34] = Cell cycle arrest in human HepG2 cells assessed as decrease in S phase at growth inhibitory IC50 measured after 24 hrs by propidium iodide-staining based FACS analysis; assay type: functional
HepG2 [35] = assay: Inhibition of beta-tubulin polymerization in human HepG2 cells assessed as mitotic slippage at 185 to 190 nM measured after 24 hrs by DAPI staining based immunofluorescence analysis; assay type: cell-based; outline: as §4
HepG2 [36] = assay: Induction of apoptosis in human HepG2 cells assessed as increase in apoptotic cells at growth inhibitory IC50 measured after 48 hrs by Annexin V-FITC/propidium iodide staining-based flow cytometric analysis relative to control; assay type: functional, cell-based
HepG2 [37] = assay: Induction of apoptosis in human HepG2 cells assessed as necrotic cells at 0.19 to 0.28 uM measured after 48 hrs by Annexin V-FITC/propidium iodide staining-based flow cytometric analysis relative to control; assay type: functional
HepG2 [38] = assay: Induction of apoptosis in human HepG2 cells assessed as necrotic cells at 0.11 uM measured after 48 hrs by Annexin V-FITC/propidium iodide staining-based flow cytometric analysis relative to control; assay type: functional
EA.hy 926 [39] = assay: Induction of apoptosis in human EAhy926 cells assessed as necrotic cells at 0.11 uM measured after 48 hrs by Annexin V-FITC/propidium iodide staining-based flow cytometric analysis relative to control; assay type: functional
[40] = Cytostatic activity against human NHEK cells assessed as cell survival up to 25 uM measured after 72 hrs by MTT assay relative to control; assay type: ADME, cell-based; conditions: read-out: Survival
[41] = Cytostatic activity against human MDA-MB-231 cells assessed as cell survival up to 25 uM measured after 72 hrs by MTT assay relative to control; assay type: functional
EA.hy 926 [42] = assay: Antiangiogenic activity against human EAhy926 assessed as inhibition of capillary tube formation at 0.11 uM after 72 hrs by matrigel assay; assay type: functional; outline: as §2
[43] = Cytostatic activity against human HaCaT cells assessed as cell survival up to 25 uM measured after 72 hrs by MTT assay relative to control; assay type: functional
[44] = Antiproliferative activity against human MCF10A cells measured after 72 hrs by MTT assay; assay type: cell-based; conditions: MCF-10A; outline: as §3
[45] = Cytostatic activity against human MCF7 cells assessed as cell survival up to 25 uM measured after 72 hrs by MTT assay relative to control; assay type: functional

COc1ccc(/C=C\c2cc(OC)c(OC)c(OC)c2)cc1N.Cl
solubility [1]: Soluble

COc1ccc(/C=C\c2ccc3c(c2)oc(=O)n3C)cc1OC
IC50 [2]: > 50 µM
IC50 [3]: 38.3 µM
IC50 [4]: > 50 µM

COc1cc(/C=C\c2ccc3c(c2)oc(=O)n3C)cc(OC)c1OC
Activity [5]: 9%
IC50 [6]: 0.07 µM
inhibition (EA.hy 926 [7]): Active
Activity [8]: 80%
Ratio IC50 (A549): 50
Activity (K562): Active
IC50 [9]: 0.06 µM
Activity (HepG2 [10]): Active
inhibition (Sus scrofa [11]): Dose-dependent effect
Activity (EA.hy 926 [12]): Active
Ratio IC50 (HT-29): >10
IC50 [2]: 0.28 µM
IC50 [13]: 0.25 µM
Activity [14]: Active
inhibition (Sus scrofa [15]): Active
Activity [16]: 39%
IC50 [3]: 0.19 µM
IC50 [17]: 0.05 µM
Activity (EA.hy 926 [18]): 20%
inhibition (HepG2 [19]): Active
Activity (HepG2 [20]): Active
inhibition (HepG2 [21]): Active
inhibition (Sus scrofa [22]): 40%
Activity [23]: 6%
IC50 [24]: 0.168 µM
Activity (EA.hy 926 [25]): Active
Ratio IC50 (Colon 26): 9
viability at 72 h [26]: 70%
Activity [27]: Non-Toxic
inhibition (HepG2 [28]): Active
TIME (Sus scrofa [29]): 0.333 h
Activity [30]: Active
IC50 [4]: 0.73 µM
inhibition (HepG2 [31]): Active
IC50 [32]: 0.06 µM
Activity [33]: Active
Activity [34]: Active
inhibition (HepG2 [35]): Active
Activity (HepG2 [36]): Active
Activity (HepG2 [37]): 20%

COc1ccc(/C=C\c2cc(OC)c(OC)c(OC)c2)cc1O [COMBRETASTATIN A4]
Activity [5]: 9%
Activity (HepG2 [38]): 20%
Activity [8]: 77%
IC50 [2]: 0.17 µM
IC50 [13]: 2.61 µM
Activity [14]: Active
inhibition (Sus scrofa [15]): Active
Activity (EA.hy 926 [39]): 20%
Activity [16]: 33%
IC50 [3]: 0.11 µM
viability at 72 h [40]: 40%
IC50 [17]: 0.44 µM
Survival [41]: 50%
inhibition (EA.hy 926 [42]): Active
Survival [43]: 15%
inhibition (Sus scrofa [22]): Active
Activity (EA.hy 926 [25]): Active
TIME (Sus scrofa [29]): 0.383 h
Activity [30]: Active
IC50 [4]: < 0.1 µM
IC50 [44]: 1.17 µM
IC50 [32]: 3.01 µM
Survival [45]: 35%
Activity [33]: Active
Activity [34]: Active
Activity (HepG2 [36]): Active

COc1cc(/C=C\c2cccc3oc(=O)n(C)c23)cc(OC)c1
IC50 [2]: 29.4 µM
IC50 [3]: 18 µM
IC50 [4]: 11.3 µM

COc1ccc(/C=C\c2ccc3oc(=O)n(C)c3c2)cc1OC
IC50 [2]: > 50 µM
IC50 [3]: 42.1 µM
IC50 [4]: > 50 µM

COc1ccc(/C=C\c2ccc3c(c2)oc(=O)n3C)cc1
IC50 [2]: > 50 µM
IC50 [3]: > 50 µM
IC50 [4]: > 50 µM

COc1cc(/C=C\c2ccc3oc(=O)n(C)c3c2)cc(OC)c1OC
IC50 [2]: > 50 µM
IC50 [3]: 39.7 µM
IC50 [4]: > 50 µM
